Laboratory results taken from ChEMBL document CHEMBL5154634, “A Modular Synthetic Route Involving N-Aryl-2-nitrosoaniline Intermediates Leads to a New Series of 3-Substituted Halogenated Phenazine Antibacterial Agents” (J Med Chem, 2021).
Values after ≈ are worked out from the molar mass of the structure shown. Active and inactive are the calls of the source. No cut-off for these calls is given here.

Key:
Staphylococcus aureus [1] = experiment: Antibiofilm activity against methicillin-resistant Staphylococcus aureus BAA-44 biofilms assessed as biofilm eradication incubated for 24 hrs followed by incubation for 24 hrs in fresh medium by Calgary biofilm device assay; format: functional
Method in brief: (§1)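 Calgary biofilm device. Mid-log culture diluted 1000-fold in TSB with 0.5% glucose; biofilms grown on pegs 24 h at 37 °C. Pegs washed and challenged with twofold compound dilutions for 24 h at 37 °C, then moved to fresh medium for 24 h. MBEC is the lowest concentration leaving wells non-turbid. At least three independent experiments.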

[2] = test system: Staphylococcus epidermidis; experiment: Antibiofilm activity against methicillin-resistant Staphylococcus epidermidis ATCC 35984 biofilms assessed as biofilm eradication incubated for 24 hrs followed by incubation for 24 hrs in fresh medium by Calgary biofilm device assay; format: functional; method in brief: as §1
[3] = test system: Staphylococcus epidermidis; experiment: Bactericidal activity against methicillin-resistant Staphylococcus epidermidis ATCC 35984 planktonic cells assessed as planktonic eradication incubated for 24 hrs followed by incubation for overnight in fresh medium by Calgary biofilm device assay; format: functional
Method in brief: (§2)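 Calgary biofilm device. Biofilms grown 24 h at 37 °C in TSB with 0.5% glucose, then challenged 24 h with twofold compound dilutions. 20 μL of challenge medium transferred into fresh TSB with 0.5% glucose and incubated overnight at 37 °C. MBC is the concentration with no visible turbidity. At least three independent experiments.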

Enterococcus faecium [4] = experiment: Antibiofilm activity against methicillin-resistant vancomycin-resistant Enterococcus faecium ATCC 700221 biofilms assessed as biofilm eradication incubated for 24 hrs followed by incubation for 24 hrs in fresh medium by Calgary biofilm device assay; format: functional; method in brief: as §1
Enterococcus faecium [5] = experiment: Bactericidal activity against methicillin-resistant vancomycin-resistant Enterococcus faecium ATCC 700221 planktonic cells assessed as planktonic eradication incubated for 24 hrs followed by incubation for overnight in fresh medium by Calgary biofilm device assay; format: functional; method in brief: as §2
Enterococcus faecalis [6] = experiment: Bactericidal activity against […] Enterococcus faecalis OG1RF ATCC 47077 planktonic cells assessed as planktonic eradication incubated for 24 hrs followed by incubation for overnight in fresh medium by Calgary biofilm device assay; format: functional
Method in brief: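 Calgary biofilm device in BHI. Biofilms grown 24 h at 37 °C and challenged 24 h with twofold compound dilutions. Challenge medium subcultured 1:10 into fresh BHI overnight at 37 °C. MBC is the concentration with no turbidity. At least three independent experiments.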

Enterococcus faecalis [7] = experiment: Antibiofilm activity against Enterococcus faecalis OG1RF ATCC 47077 biofilms assessed as biofilm eradication incubated for 24 hrs followed by incubation for 24 hrs in fresh medium by Calgary biofilm device assay; format: functional
Method in brief: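 Calgary biofilm device. Biofilms grown 24 h at 37 °C in BHI from mid-log culture diluted 1000-fold. Pegs washed and then challenged 24 h with twofold serial dilutions. Pegs moved to fresh BHI for 24 h recovery. MBEC = lowest concentration leaving no turbidity; at least three independent experiments.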

Enterococcus faecium [8] = experiment: Antibacterial activity against vancomycin-resistant Enterococcus faecium ATCC 700221 assessed as bacterial growth inhibition incubated for 16 hrs by broth microdilution susceptibility test; format: functional
Method in brief: (§3)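 CLSI broth microdilution with 11 twofold dilutions (0.05–50 μM). Medium was LB for the staphylococci and BHI for VRE 700221. About 10^5 cells per well from a log-phase culture. […] DMSO vehicle up to 0.5% v/v. At least three independent experiments.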

[9] = Dissociation constant, pKa of the compound at 125 uM by UV-vis spectrophotometric analysis; format: physicochemical
Method in brief: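 Compound at 125 μM final in phosphate buffers (KH₂PO₄/Na₂HPO₄) in 1:1 water/methanol, pH 4.07–9.66; ammonium hydroxide added for pH above 9.80. UV-vis scans 200–800 nm to find λmax of phenol and phenolate forms. Absorbance at each λmax plotted against pH.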

Staphylococcus aureus [10] = experiment: Antibacterial activity against methicillin-resistant Staphylococcus aureus BAA-1707 assessed as bacterial growth inhibition incubated for 16 hrs by broth microdilution susceptibility test; format: functional
Method in brief: (§4)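 CLSI broth microdilution with 11 twofold dilutions (0.05–50 μM). About 10^5 cells per well from a log-phase culture. DMSO vehicle up to 0.5% v/v. At least three independent experiments.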

[11] = Binding affinity to Fe2+ assessed as compound-Fe2+ complex formation by UV-vis spectroscopy
[12] = test system: Staphylococcus epidermidis; experiment: Antibacterial activity against methicillin-resistant Staphylococcus epidermidis ATCC 35984 assessed as bacterial growth inhibition incubated for 16 hrs by broth microdilution susceptibility test; format: functional; method in brief: as §4
Erythrocyte = experiment: Hemolytic activity against human RBC at 200 uM measured after 1 hr; format: toxicity, cell-based
Method in brief: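 2% hRBCs exposed to compound at 200 μM final, added from DMSO stock, for 1 h at 37 °C. Supernatant OD read at 405 nm. Hemolysis normalized between DMSO (0%) and Triton X (100%); three independent experiments.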

Staphylococcus aureus [13] = experiment: Antibacterial activity against methicillin-resistant Staphylococcus aureus 156 assessed as bacterial growth inhibition; format: functional
HeLa = experiment: Cytotoxicity against human HeLa cells assessed as reduction in cell viability incubated for 24 hrs by LDH release assay; format: toxicity, cell-based
Method in brief: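 HeLa cells in DMEM with 10% FBS, treated at 70–80% confluence with 25, 50 and 100 μM for 24 h. LDH in supernatant measured by 30 min reaction at room temperature, then stop solution and absorbance at 490 nm. Controls: 2% Triton X-100 (maximum), medium only, DMSO vehicle. Three independent experiments.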

Staphylococcus aureus [14] = experiment: Antibacterial activity against methicillin-resistant Staphylococcus aureus clinical isolate 1 assessed as bacterial growth inhibition; format: functional
[15] = test system: Staphylococcus epidermidis; experiment: Antibiofilm activity against methicillin-resistant Staphylococcus epidermidis ATCC 35984 biofilms assessed as reduction of viable biofilm cells at MBEC measured by CBD assay; format: functional
Method in brief: (§5)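 After the Calgary biofilm device assay, treated and untreated pegs were removed, sonicated 30 min in PBS and plated for CFU per peg. Log10 reduction of viable biofilm cells at the MBEC determined by comparison with untreated pegs. At least three independent experiments.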

Staphylococcus aureus [16] = experiment: Antibacterial activity against methicillin-resistant Staphylococcus aureus BAA-44 assessed as bacterial growth inhibition incubated for 16 hrs by broth microdilution susceptibility test; format: functional; method in brief: as §3
[17] = test system: Staphylococcus epidermidis; experiment: Antibiofilm activity against methicillin-resistant Staphylococcus epidermidis ATCC 35984 biofilms assessed as reduction of viable biofilm cells at 3.13 uM measured by CBD assay; format: functional
HepG2 = experiment: Cytotoxicity against human HepG2 cells assessed as reduction in cell viability […] by Alamar blue assay; format: toxicity, cell-based
Staphylococcus aureus [18] = experiment: Antibacterial activity against methicillin-resistant Staphylococcus aureus 138 assessed as bacterial growth inhibition; format: functional
Staphylococcus aureus [19] = experiment: Antibacterial activity against methicillin-resistant Staphylococcus aureus 147 assessed as bacterial growth inhibition; format: functional
[20] = test system: Staphylococcus epidermidis; experiment: Antibiofilm activity against methicillin-resistant Staphylococcus epidermidis ATCC 35984 biofilms assessed as biofilm killing at 3.13 uM measured by CBD assay; format: functional
Staphylococcus aureus [21] = experiment: Antibiofilm activity against methicillin-resistant Staphylococcus aureus BAA-1707 biofilms assessed as biofilm killing at MBEC measured by CBD assay; format: functional
[22] = test system: Mycobacterium tuberculosis; experiment: Antibacterial activity against Mycobacterium tuberculosis CDC1551 assessed as bacterial growth inhibition incubated for 5 days by luminescence based analysis; format: functional; conditions: CDC1551, 120 h, time 5 day
Method in brief: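 Bioluminescent Mtb-lux CDC1551 reporter grown in Middlebrook 7H9 with 0.05% Tween 80, 10% OADC and kanamycin to OD600 0.4–0.8, then diluted to OD600 0.02. Added to twofold drug dilutions (0.003–200 μM). Incubated 5 days at 37 °C, 5% CO2. Luminescence read against 1% DMSO and 10 μM rifampicin controls to give % growth inhibition. MIC taken from a modified Gompertz fit.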

Staphylococcus aureus [23] = experiment: Antibacterial activity against methicillin-resistant Staphylococcus aureus clinical isolate 2 assessed as bacterial growth inhibition; format: functional
Staphylococcus aureus [24] = experiment: Bactericidal activity against methicillin-resistant Staphylococcus aureus BAA-1707 planktonic cells assessed as planktonic eradication incubated for 24 hrs followed by incubation for overnight in fresh medium by Calgary biofilm device assay; format: functional; method in brief: as §2
Staphylococcus aureus [25] = experiment: Antibacterial activity against methicillin-resistant Staphylococcus aureus 129 assessed as bacterial growth inhibition; format: functional
[26] = test system: Mycobacterium tuberculosis; experiment: Antibacterial activity against Mycobacterium tuberculosis H37Ra ATCC 25177 assessed as bacterial growth inhibition incubated for 7 days by absorbance based analysis; format: functional; conditions: H37Ra ATCC 25177, 168 h, time 7 day
Method in brief: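 H37Ra grown 2 weeks in Middlebrook 7H9, then diluted to OD600 0.01. Compounds added in twofold dilutions, final 0.024–50 μM, with 0.5% DMSO and streptomycin as positive control. Incubated 7 days at 37 °C. MIC is the lowest concentration with no growth, with OD600 recorded. At least three independent experiments.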

Staphylococcus aureus [27] = experiment: Antibiofilm activity against methicillin-resistant Staphylococcus aureus BAA-1707 biofilms assessed as reduction of viable biofilm cells at MBEC measured by CBD assay; format: functional; method in brief: as §5
Enterococcus faecalis [28] = experiment: Antibacterial activity against Enterococcus faecalis OG1RF ATCC 47077 assessed as bacterial growth inhibition incubated for 16 hrs by broth microdilution susceptibility test; format: functional
Staphylococcus aureus [29] = experiment: Antibiofilm activity against methicillin-resistant Staphylococcus aureus BAA-1707 biofilms assessed as biofilm eradication incubated for 24 hrs followed by incubation for 24 hrs in fresh medium by Calgary biofilm device assay; format: functional; method in brief: as §1
J774 = experiment: Cytotoxicity against mouse J774 cells assessed as reduction in cell viability […] by Alamar blue assay; format: toxicity, cell-based

CN[C@H](CC(C)C)C(=O)N[C@H]1C(=O)N[C@@H](CC(N)=O)C(=O)N[C@H]2C(=O)N[C@H]3C(=O)N[C@H](C(=O)N[C@H](C(=O)O)c4cc(O)cc(O)c4-c4cc3ccc4O)[C@H](O)c3ccc(c(Cl)c3)Oc3cc2cc(c3O[C@@H]2O[C@H](CO)[C@@H](O)[C@H](O)[C@H]2O[C@H]2C[C@](C)(N)[C@H](O)[C@H](C)O2)Oc2ccc(cc2Cl)[C@H]1O [VANCOMYCIN]
MBEC (Staphylococcus aureus [1]): >2000 µM
MBEC [2]: >2000 µM
MBC [3]: 2 µM (≈ 2.9 µg/mL)
MBEC (Enterococcus faecium [4]): >2000 µM
MBC (Enterococcus faecium [5]): 750 µM (≈ 1090 µg/mL)
MBC (Enterococcus faecalis [6]): 11.7 µM (≈ 17 µg/mL)
MBEC (Enterococcus faecalis [7]): >2000 µM

Oc1cc(Cl)cc2nc3ccccc3nc12
MIC (Enterococcus faecium [8]): > 50 µM
pKa at 125 µM [9]: 8.04
MIC (Staphylococcus aureus [10]): 25 µM (≈ 5.77 µg/mL)
Activity [11]: Active
MIC [12]: 18.8 µM (≈ 4.34 µg/mL)

Oc1c(Br)c(Cl)c(Br)c2nc3c(Cl)cc(Cl)cc3nc12
Activity (Erythrocyte): <= 1%
MIC (Enterococcus faecium [8]): 0.08 µM (≈ 0.0366 µg/mL)
MIC (Staphylococcus aureus [13]): 0.47 µM (≈ 0.215 µg/mL)
MBEC [2]: 0.3 µM
IC50 (HeLa): > 100 µM
MBC [3]: 0.59 µM (≈ 0.27 µg/mL)
MIC (Staphylococcus aureus [14]): 0.47 µM (≈ 0.215 µg/mL)
Activity [15]: 3.18 log10CFU
MIC (Staphylococcus aureus [16]): 0.15 µM (≈ 0.0686 µg/mL)
Activity [17]: 5 log10CFU
IC50 (HepG2): > 200 µM
MIC (Staphylococcus aureus [18]): 0.47 µM (≈ 0.215 µg/mL)
MIC (Staphylococcus aureus [19]): 0.47 µM (≈ 0.215 µg/mL)
pKa at 125 µM [9]: 6.07
MIC (Staphylococcus aureus [10]): 0.59 µM (≈ 0.27 µg/mL)
Activity [20]: 99.999%
Activity (Staphylococcus aureus [21]): 99.9%
MIC [22]: 0.8 µM (≈ 0.366 µg/mL)
MIC (Staphylococcus aureus [23]): 0.47 µM (≈ 0.215 µg/mL)
MBEC (Enterococcus faecium [4]): 0.2 µM
MBC (Staphylococcus aureus [24]): 1.56 µM (≈ 0.713 µg/mL)
MIC (Staphylococcus aureus [25]): 0.47 µM (≈ 0.215 µg/mL)
MIC [26]: 6.25 µM (≈ 2.86 µg/mL)
Activity (Staphylococcus aureus [27]): 3.03 log10CFU
Activity [11]: Active
MIC (Enterococcus faecalis [28]): 0.3 µM (≈ 0.137 µg/mL)
MBC (Enterococcus faecium [5]): 0.39 µM (≈ 0.178 µg/mL)
MBEC (Staphylococcus aureus [29]): 3.13 µM
IC50 (J774): > 200 µM
MIC [12]: ≤ 0.05 µM
MBC (Enterococcus faecalis [6]): 3.13 µM (≈ 1.43 µg/mL)
